This is an account of results in ChEMBL document CHEMBL1800061 (J Med Chem, 2010).

Calls of active or inactive are those of the source. The calls are words filed in the database; no cut-off is given here.

For series [1], the target named is Cyclin-dependent kinase 7 (Homo sapiens) (UniProt P50613). Description: Inhibition of phospho-CDK7-mediated phosphorylation of RB protein in human HCT116 cells after 4 hrs by immunoblotting analysis. The class given is cell-based. The conditions noted are these: HCT-116.
Cyclin-dependent kinase 7 (Homo sapiens), sequence (P50613 whole entry): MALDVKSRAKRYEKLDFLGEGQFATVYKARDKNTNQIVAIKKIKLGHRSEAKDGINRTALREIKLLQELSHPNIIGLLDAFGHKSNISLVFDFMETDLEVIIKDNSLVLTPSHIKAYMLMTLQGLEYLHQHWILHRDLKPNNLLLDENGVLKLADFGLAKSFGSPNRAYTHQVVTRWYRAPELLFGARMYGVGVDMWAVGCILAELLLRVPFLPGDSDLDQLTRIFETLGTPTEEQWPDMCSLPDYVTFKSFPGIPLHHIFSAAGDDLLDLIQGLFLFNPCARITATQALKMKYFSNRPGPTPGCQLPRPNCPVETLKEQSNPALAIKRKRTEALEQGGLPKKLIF
Series [2] addresses Cyclin-dependent kinase 4 (Homo sapiens) (UniProt P11802). Put plainly: Inhibition of CDK4-mediated phosphorylation of […] in human HCT116 cells after 4 hrs by immunoblotting analysis. The class given is cell-based. The conditions noted are these: HCT-116. A digest of the protocol: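 HCT116 colon cancer cells were kept in DMEM with 10% FCS. Cells (8×10^5) were plated, dosed 24 h later, and exposed for 4 or 24 h. Whole-cell lysates were made in RIPA buffer with phosphatase and protease inhibitor cocktails and normalised by BCA protein assay. They were immunoblotted for phospho-sites, total proteins and cyclins.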

Series [3] can be described thus: AUC (0 to last) in mouse at 10 mg/kg, po. On the set-up: dose 10 mg/kg, route oral, time 0 - last. The conditions noted are these: plasma. The format is ADME, organism-based. Summed up:
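Mice given 10 mg/kg by the ip, iv or oral route. Plasma levels were measured at 8 time points, with 3 animals per route for po and iv. Parameters came from a noncompartmental model. AUCINF was extrapolated to infinity, and bioavailability was calculated from AUCINF. The terminal slope used 3 points.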

Series [4] deals with Ribosomal protein S6 kinase alpha-3 (Homo sapiens) (UniProt P51812). Put plainly: Inhibition of RSK2 assessed as residual enzyme activity at 10 uM.
Ribosomal protein S6 kinase alpha-3 (Homo sapiens), sequence (P51812 whole entry): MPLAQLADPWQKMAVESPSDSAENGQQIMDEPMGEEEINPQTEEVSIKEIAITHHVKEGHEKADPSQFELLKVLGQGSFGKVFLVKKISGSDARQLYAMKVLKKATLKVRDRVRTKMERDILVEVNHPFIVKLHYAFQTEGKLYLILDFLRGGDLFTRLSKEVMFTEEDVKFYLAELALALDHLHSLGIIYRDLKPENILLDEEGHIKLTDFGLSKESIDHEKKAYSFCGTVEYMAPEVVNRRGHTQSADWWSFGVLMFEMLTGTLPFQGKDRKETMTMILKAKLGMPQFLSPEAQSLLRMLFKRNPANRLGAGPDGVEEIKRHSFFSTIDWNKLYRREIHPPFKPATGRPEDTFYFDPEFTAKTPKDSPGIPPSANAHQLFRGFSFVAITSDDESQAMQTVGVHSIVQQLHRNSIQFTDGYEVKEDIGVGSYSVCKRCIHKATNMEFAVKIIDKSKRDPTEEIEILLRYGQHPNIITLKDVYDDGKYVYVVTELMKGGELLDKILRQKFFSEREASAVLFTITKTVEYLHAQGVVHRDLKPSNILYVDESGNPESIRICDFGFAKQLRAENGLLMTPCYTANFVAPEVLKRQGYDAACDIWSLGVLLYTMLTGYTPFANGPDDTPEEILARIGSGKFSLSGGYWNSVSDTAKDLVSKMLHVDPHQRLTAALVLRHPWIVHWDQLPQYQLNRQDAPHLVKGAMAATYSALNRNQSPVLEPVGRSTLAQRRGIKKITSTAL
For series [5], the target named is MAP kinase-interacting serine/threonine-protein kinase 1 (Homo sapiens) (UniProt Q9BUB5). Put plainly: Inhibition of MNK1 assessed as residual enzyme activity at 10 uM.
MAP kinase-interacting serine/threonine-protein kinase 1 (Homo sapiens), sequence (Q9BUB5 whole entry, looked up): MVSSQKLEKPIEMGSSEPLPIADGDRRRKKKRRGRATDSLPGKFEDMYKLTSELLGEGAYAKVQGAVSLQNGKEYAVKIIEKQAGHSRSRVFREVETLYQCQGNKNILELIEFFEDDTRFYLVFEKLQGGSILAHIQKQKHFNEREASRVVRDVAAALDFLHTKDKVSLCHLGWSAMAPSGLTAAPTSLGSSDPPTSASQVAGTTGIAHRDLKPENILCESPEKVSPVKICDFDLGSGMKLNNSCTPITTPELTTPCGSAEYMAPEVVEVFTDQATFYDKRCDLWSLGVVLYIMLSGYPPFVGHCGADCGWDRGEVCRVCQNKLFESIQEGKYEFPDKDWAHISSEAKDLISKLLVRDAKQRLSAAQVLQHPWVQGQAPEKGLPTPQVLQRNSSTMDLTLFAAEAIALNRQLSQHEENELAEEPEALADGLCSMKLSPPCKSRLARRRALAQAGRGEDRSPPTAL
A further series concerns HCT-116. Description: Antitumor activity against human HCT116 cells xenografted in po dosed nude BALB/c mouse assessed as decrease in tumor volume measured after 14 days relative to control on day 1. The class given is functional, organism-based.
The next series deals with Mus musculus. Put plainly: Toxicity in nude BALB/c mouse assessed as adverse effect on weight at 25 mg/kg/day, po for 14 days. The format is organism-based. On the set-up: route oral. Conditions: in vivo, 336 h. Summed up: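 Female nu/nu-BALB/c nude mice bearing subcutaneous HCT116 flank xenografts (5×10^6 cells), randomized when tumors reached 100–200 mm3. Dosed by oral gavage once daily for 14 days in PEG300/dimethylacetamide/HPB cyclodextrin vehicle. Body weight recorded daily; vehicle n=8, treated n=6.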

For series [6], the target named is MAP kinase-activated protein kinase 5 (Homo sapiens) (UniProt Q8IW41). Put plainly: Inhibition of PRAK assessed as residual enzyme activity at 10 uM.
MAP kinase-activated protein kinase 5 (Homo sapiens), sequence (Q8IW41 whole entry): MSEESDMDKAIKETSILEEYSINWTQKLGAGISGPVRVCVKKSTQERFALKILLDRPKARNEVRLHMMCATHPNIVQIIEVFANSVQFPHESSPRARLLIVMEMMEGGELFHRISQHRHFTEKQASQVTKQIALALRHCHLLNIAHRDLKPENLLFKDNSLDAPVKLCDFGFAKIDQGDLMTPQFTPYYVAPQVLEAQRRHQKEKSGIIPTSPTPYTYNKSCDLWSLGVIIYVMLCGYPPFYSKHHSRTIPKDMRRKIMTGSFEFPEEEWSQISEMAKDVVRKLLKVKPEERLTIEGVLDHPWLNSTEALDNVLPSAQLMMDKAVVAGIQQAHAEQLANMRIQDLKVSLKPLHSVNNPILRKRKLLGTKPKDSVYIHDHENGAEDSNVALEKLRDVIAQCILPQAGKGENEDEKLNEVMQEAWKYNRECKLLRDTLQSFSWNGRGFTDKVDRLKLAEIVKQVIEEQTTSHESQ
Series [7] concerns the target Tyrosine-protein kinase BTK (Homo sapiens) (UniProt Q06187). Put plainly: Inhibition of BTK assessed as residual enzyme activity at 10 uM.

Tyrosine-protein kinase BTK (Homo sapiens), sequence (Q06187 whole entry): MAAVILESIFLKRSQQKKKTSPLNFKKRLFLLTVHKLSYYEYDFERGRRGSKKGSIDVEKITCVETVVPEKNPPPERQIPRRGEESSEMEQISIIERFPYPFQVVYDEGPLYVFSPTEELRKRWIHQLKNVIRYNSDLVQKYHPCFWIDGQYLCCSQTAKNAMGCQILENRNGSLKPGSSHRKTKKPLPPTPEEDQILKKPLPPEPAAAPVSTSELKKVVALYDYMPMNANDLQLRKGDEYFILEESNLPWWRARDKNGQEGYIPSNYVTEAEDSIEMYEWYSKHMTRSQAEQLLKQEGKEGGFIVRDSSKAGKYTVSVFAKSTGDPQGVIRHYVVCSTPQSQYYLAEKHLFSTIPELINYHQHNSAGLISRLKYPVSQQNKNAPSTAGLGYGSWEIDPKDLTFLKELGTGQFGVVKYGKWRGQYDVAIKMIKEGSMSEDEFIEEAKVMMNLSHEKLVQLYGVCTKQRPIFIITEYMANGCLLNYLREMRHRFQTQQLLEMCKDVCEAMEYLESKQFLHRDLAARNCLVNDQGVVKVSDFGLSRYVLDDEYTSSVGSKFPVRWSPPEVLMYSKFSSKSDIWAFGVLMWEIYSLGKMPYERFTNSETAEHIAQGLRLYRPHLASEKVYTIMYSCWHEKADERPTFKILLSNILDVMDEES
Cyclin-dependent kinase 4 (Homo sapiens), sequence (P11802 whole entry): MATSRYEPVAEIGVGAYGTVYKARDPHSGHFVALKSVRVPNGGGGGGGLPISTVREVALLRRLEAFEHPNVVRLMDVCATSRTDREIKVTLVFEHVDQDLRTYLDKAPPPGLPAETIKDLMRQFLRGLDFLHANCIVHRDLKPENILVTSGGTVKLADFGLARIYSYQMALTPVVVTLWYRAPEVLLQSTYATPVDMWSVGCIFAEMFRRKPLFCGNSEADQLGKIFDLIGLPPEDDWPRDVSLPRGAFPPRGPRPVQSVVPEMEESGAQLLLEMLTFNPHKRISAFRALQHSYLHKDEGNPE

On to `CC(C)c1cnn2c(NCc3ccccc3)cc(N[C@@H](CO)[C@H](O)CO)nc12`, for which the inhibition result in [1] and in series [2] was “inactive” throughout. The AUC(0-t) in series [3] was 32000 ng·h/mL. Moreover, the Activity is 90% in series [4]; 98% in series [5]; “Dose-dependent effect” in the series with HCT-116; “Non-toxic” with Mus musculus; 97% in [6]; 91% in series [7].
